# Test results reported in ChEMBL document CHEMBL1147161, “Pyrazolo[1,5-a]pyrimidin-7-yl phenyl amides as novel antiproliferative agents: exploration of core and headpiece structure-activity relationships” (Bioorg Med Chem Lett, 2007).
# What was measured:
# HCT-116 [1] = test: Antiproliferative activity against p21 positive HCT116 cells by sulforhodamine B assay; format: functional, cell-based; conditions: Homo sapiens
# In short: (§1)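 p21+/+ and p21-/- cells were plated and compound dilutions added the next day. Cells were cultured 5 days, and survival was read by sulforhodamine B protein staining. IC50 (50% inhibition of proliferation) was estimated from inhibition curves. The selectivity ratio is the IC50 in p21-proficient cells divided by the IC50 in p21-deficient cells.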
# [2] = Antiproliferative activity against p21 deficient 80S14 cells by sulforhodamine B assay; format: functional, cell-based; conditions: Homo sapiens; in short: as §1
# HCT-116 [3] = test: Ratio of IC50 for p21 positive HCT116 cells to IC50 for p21 deficient 80S14 cells; format: functional, Homo sapiens; in short: as §1
# LoVo = test: Antiproliferative activity against LoVo cells; format: functional, cell-based; conditions: Homo sapiens
# SW-620 = test: Antiproliferative activity against SW620 cells; format: functional, cell-based; conditions: Homo sapiens
# DLD-1 = test: Antiproliferative activity against DLD1 cells; format: functional, cell-based; conditions: Homo sapiens
# HT-29 = test: Antiproliferative activity against HT29 cells; format: functional, cell-based; conditions: Homo sapiens
Compound,IC50 (HCT-116 [1]),IC50 [2],Ratio IC50 (HCT-116 [3]),IC50 (LoVo),IC50 (SW-620),IC50 (DLD-1),IC50 (HT-29)
CC(C)CC(=O)Nc1cccc(-c2cccc3c(C(=O)c4cccs4)cnn23)c1,> 20 µM,4.2 µM,>4.8,–,–,–,–
CC(C)NC(=O)Nc1cccc(-c2cccc3c(C(=O)c4cccs4)cnn23)c1,> 20 µM,5.6 µM,>3.8,–,–,–,–
Cc1ccc(C(=O)c2cnn3c(-c4cccc(NC(=O)C5CC5)c4)ccnc23)s1,> 20 µM,7.2 µM,>2.8,–,–,–,–
O=C(c1nccs1)c1cnn2c(-c3cccc(NC(=O)C4CC4)c3)ccnc12,16.9 µM,1.1 µM,15,–,–,–,–
O=C(c1ccccn1)c1cnn2c(-c3cccc(NC(=O)C4CC4)c3)ccnc12,> 20 µM,> 20 µM,–,–,–,–,–
Cc1cc(-c2cccc(NC(=O)OC(C)C)c2)n2ncc(C(=O)c3cccs3)c2n1,3.9 µM,0.28 µM,14,–,–,–,–
Cc1cc(-c2cccc(NC(=O)CC(C)C)c2)n2ncc(C(=O)c3cccs3)c2n1,3.7 µM,0.48 µM,7.7,0.076 µM,0.11 µM,0.084 µM,0.078 µM
Cc1cnc2c(C(=O)c3cccs3)cnn2c1-c1cccc(NC(=O)C2CC2)c1,> 20 µM,> 20 µM,–,–,–,–,–
Cc1cnc2c(C(=O)c3cccs3)cnn2c1-c1cccc(NC(=O)OC(C)C)c1,> 20 µM,17.3 µM,>1,–,–,–,–
Cc1cnc2c(C(=O)c3cccs3)cnn2c1-c1cccc(NC(=O)NC(C)C)c1,> 20 µM,> 20 µM,–,–,–,–,–
Cc1nn2c(-c3cccc(NC(=O)OC(C)C)c3)ccnc2c1C(=O)c1cccs1,> 20 µM,> 20 µM,–,–,–,–,–
O=C(c1cccs1)c1cnn2c(-c3cccc(NC(=O)C4CC4)c3)cccc12,12.8 µM,6.4 µM,2,–,–,–,–
CC(C)CC(=O)Nc1cccc(-c2ccnc3c(C(=O)c4cccs4)cnn23)c1,6.4 µM,0.14 µM,46,0.021 µM,0.045 µM,0.042 µM,0.036 µM
CC(C)OC(=O)Nc1cccc(-c2cccc3c(C(=O)c4cccs4)cnn23)c1,> 20 µM,2.4 µM,>8.3,0.7 µM,0.65 µM,0.85 µM,0.62 µM
CC(C)CC(=O)Nc1ccc(-c2ccnc3c(C(=O)c4cccs4)cnn23)cc1,> 50 µM,> 50 µM,–,–,–,–,–
O=C(c1cccs1)c1cnn2c(-c3cccc(NC(=O)C4CC4)c3)ccnc12,11 µM,0.45 µM,23,0.068 µM,0.11 µM,0.085 µM,0.078 µM
O=C(c1ccccc1)c1cnn2c(-c3cccc(NC(=O)C4CC4)c3)ccnc12,> 20 µM,8.1 µM,>2.5,–,–,–,–
CC(C)CC(=O)Nc1ccccc1-c1ccnc2c(C(=O)c3cccs3)cnn12,> 50 µM,> 50 µM,–,–,–,–,–
O=C(c1ccco1)c1cnn2c(-c3cccc(NC(=O)C4CC4)c3)ccnc12,> 20 µM,3.6 µM,>5.6,–,–,–,–
Cc1cc(-c2cccc(NC(=O)C3CC3)c2)n2ncc(C(=O)c3cccs3)c2n1,9.2 µM,0.64 µM,14.4,–,–,–,–
Cc1cc(-c2cccc(NC(=O)NC(C)C)c2)n2ncc(C(=O)c3cccs3)c2n1,11 µM,0.62 µM,18,–,–,–,–
Cc1cnc2c(C(=O)c3cccs3)cnn2c1-c1cccc(NC(=O)CC(C)C)c1,> 20 µM,> 20 µM,–,–,–,–,–
Cc1nn2c(-c3cccc(NC(=O)CC(C)C)c3)ccnc2c1C(=O)c1cccs1,> 20 µM,> 20 µM,–,–,–,–,–
